Assay results published in ChEMBL document CHEMBL1127691, “Discovery, synthesis, and bioactivity of bis(heteroaryl)piperazines. 1. A novel class of non-nucleoside HIV-1 reverse transcriptase inhibitors” (J Med Chem, 1994).

How the values were obtained:
[1] = Selective index is the ratio of inhibitory concentrations of cellular DNA polymerase delta to HIV-1 reverse transcriptase
In short: (§1)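 Index = IC50 for cellular DNA polymerase α or δ divided by IC50 for HIV-1 RT. RT IC50 measured with recombinant RT and poly(rA):oligo(dT)10 template:primer.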

MT2 [2] = assay: Tested for the drug concentration required to decrease HIV-1IIIb infected MT-2 cell viability compared to uninfected controls; type: functional; conditions: Homo sapiens
In short: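 MT-2 cells with HIV-1 IIIb (MOI 0.001), 4-day culture. Viability by trypan blue exclusion. CC50 is the concentration lowering viability relative to uninfected controls; mostly estimated.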

[3] = Tested for the drug concentration required to decrease […] infected human peripheral blood mononuclear cell viability compared to uninfected controls; type: functional
In short: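 Uninfected and HIV-1 D34-infected PBMC at 37 °C, 5% CO2. Viability taken from mitogen-stimulated cell proliferation. CC50 is the concentration lowering viability relative to uninfected controls; mostly estimated.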

[4] = test system: Human immunodeficiency virus 1; assay: (§2) Effective antiviral dose required to block the spread of HIV-1D34 infection in human peripheral blood mononuclear cells; type: functional; conditions: read-out: ED50 (the source's name)
In short: (§3)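 PBMC (1 × 10^6 cells) infected with HIV-1 D34 inoculum containing 1 ng p24, cultured at 37 °C in 5% CO2. Replication read as supernatant p24 at day 4. ED50 = 50% effective antiviral dose, estimated in some cases.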

MT2 [5] = assay: Effective antiviral dose required to block the spread of HIV-1 IIIb infection in MT-2 cells by monitoring the formation of syncytia; type: functional; conditions: Homo sapiens, read-out: ED50 (the source's name)
In short: (§4)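 MT-2 cells infected with HIV-1 IIIb at MOI 0.001, held at 37 °C in 5% CO2. Syncytium formation scored 4 days post-infection, at peak cytopathic effect. ED50 is the dose giving 50% reduction in syncytia; some values were estimated, and ">" means 50% was not reached at the top concentration.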

[6] = Selective index is the ratio of inhibitory concentrations of cellular DNA polymerase alpha to HIV-1 reverse transcriptase; in short: as §1
[7] = biological target: Human immunodeficiency virus type 1 reverse transcriptase (Human immunodeficiency virus 1) (UniProt Q72547); assay: In vitro inhibitory activity against HIV-1 reverse transcriptase at 100 uM
In short: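 Recombinant HIV-1 RT (p51/p66 heterodimer, 90–95% pure, 0.0274 μM) with poly(rA) 10 μg/mL and (dT)10 primer 5 μg/mL; 8 μM α-35S-dTTP, 50 mM Tris-HCl pH 8.3, 10 mM MgCl2, 60 mM NaCl, 20 mM DTT, 0.05% NP-40. 37 °C, 15 min; TCA-precipitated label counted on filters. Percent inhibition at 100 μM, mean of at least two determinations.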

[8] = as §2; type: functional; conditions: read-out: ED50 (the source's name); in short: as §3
MT2 [9] = assay: Effective antiviral dose required to block the spread of HIV-1 IIIb infection in MT-2 cells by monitoring the formation of syncytia.; type: functional; conditions: Homo sapiens, read-out: ED50 (the source's name); in short: as §4

| Selectivity index [1] | EC50 [4] [nM] | EC50 (MT2 [5]) [nM] | Selectivity index [6] | inhibition [7] [%] | EC50 [8] [nM] | EC50 (MT2 [9]) [nM] | SMILES | CC50 (MT2 [2]) [nM] | CC50 [3] [nM] |
| --- | --- | --- | --- | --- | --- | --- | --- | --- | --- |
| 2500 | 10 | 200 | 225 | 89 | – | – | CC(C)(C)Nc1cccnc1N1CCN(C(=O)c2cc3ccccc3[nH]2)CC1 | > 2400 | 10000 |
| – | – | – | – | 21 | > 1000 | – | CCNc1ccccc1N1CCN(C(=O)c2cc(C)c(OC)c(C)c2)CC1 | – | ~10000 |
| > 60 | 1000 | – | 30 | 73 | – | 2000 | CCNc1cccnc1N1CCN(Cc2cc(C)c(OC)c(C)c2)CC1 | 15000 | > 10000 |
| > 83 | 10 | 220 | > 83 | 86 | – | – | COc1ccc2[nH]c(C(=O)N3CCN(c4ncccc4NC(C)(C)C)CC3)cc2c1 | > 22000 | – |
| 10000 | 1 | 300 | 1100 | 96 | – | – | CC(C)Nc1cccnc1N1CCN(C(=O)c2cc3ccccc3[nH]2)CC1 | > 27000 | > 10000 |
| 1670 | 1 | < 300 | 220 | 93 | – | – | CCNc1cccnc1N1CCN(C(=O)c2cc3cc(F)ccc3[nH]2)CC1 | > 27000 | – |
| 2800 | 10 | 300 | 1500 | – | – | – | CCNc1cccnc1N1CCN(C(=O)c2cc3ccccc3[nH]2)CC1 | > 30000 | > 10000 |
